SMARCA2 activ: SMARCA2 (BRM) function activators, primary screen, cell-based, luminescence, high throughput. MG213 cells, MMTV-luciferase reporter, dexamethasone, overnight. activation, % at 9.1 µM. hit rate 1% among 370,000. AID 652017, 2013; in the data active = activation above about 7.8%;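 note: 0% = vehicle wells and 100% = reference activator wells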
ASAP1 GAP inh: inhibitors of human ASAP1 ArfGAP activity, primary screen, biochemical, fluorescence polarization; Arf-GAP with SH3 domain, ANK repeat and PH domain-containing protein 1 (Homo sapiens), …; AID 624377, 2012; ASAP1-stimulated ARF1 GTP hydrolysis, GDP FP detection; hit rate 0.19% among 360,000; inhibition, % at 16.5 µM; in the data active = inhibition above about 25%;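 note: 0% = vehicle with enzyme and substrate and 100% = no enzyme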
Target sequence (Q9ULH1 325-724 limits assumed): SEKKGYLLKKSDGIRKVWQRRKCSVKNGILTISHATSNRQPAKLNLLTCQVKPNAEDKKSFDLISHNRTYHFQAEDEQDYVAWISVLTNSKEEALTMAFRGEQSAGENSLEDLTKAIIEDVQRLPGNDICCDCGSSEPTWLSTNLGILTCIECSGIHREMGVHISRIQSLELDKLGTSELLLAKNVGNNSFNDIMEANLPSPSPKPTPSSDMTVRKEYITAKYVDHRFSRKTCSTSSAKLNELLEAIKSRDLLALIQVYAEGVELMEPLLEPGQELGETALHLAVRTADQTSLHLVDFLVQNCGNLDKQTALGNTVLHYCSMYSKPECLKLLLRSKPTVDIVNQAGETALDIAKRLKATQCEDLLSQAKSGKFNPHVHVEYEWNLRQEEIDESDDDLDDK
esBAF inh: Bmi1 luciferase reporter increase in mESCs, primary screen, esBAF inhibitor project, mouse ES cells, Bmi1 luciferase knock-in, single point; 24 h; 100% = twice the neutral-well signal; AID 602393, 2012; reporter increase, % at 12.5 µM; hit rate 2% among 350,000; in the data active = activation above about 40%; inconclusive = no clear call, values can overlap the other calls;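 note: 0% = median of the plate's neutral control wells and 100% = double that signal; a rise in the Bmi1 reporter signal indicates esBAF inhibition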
ARFGAP1 inh: inhibitors of rat ARFGAP1 GAP activity, primary screen, biochemical, fluorescence polarization, GDP tracer | inhibition, % at 16.5 µM | AID 651572, 2012 | Arfgap1-stimulated ARF1 GTP hydrolysis, GDP FP detection | ADP-ribosylation factor GTPase-activating protein 1 (Rattus norvegicus), Q62848 | hit rate 0.26% among 360,000;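 active = inhibition above a per-plate limit, mean inhibition of low control wells plus 3 SD, cut at about 25% in these data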;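 note: 0% = DMSO wells with enzyme and 100% = wells lacking Arfgap1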
Target sequence (Q62848 1-136 limits assumed): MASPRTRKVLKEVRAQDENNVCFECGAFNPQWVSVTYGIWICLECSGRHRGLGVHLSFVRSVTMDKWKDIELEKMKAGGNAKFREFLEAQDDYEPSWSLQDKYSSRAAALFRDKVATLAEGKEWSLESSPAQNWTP
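System: truncated rat Arfgap1 GAP domain / Benchmarks: high control wells lacking Arfgap1, low control full reaction with DMSO / Times: compound-enzyme preincubation 20 min, reaction 120 min, detection 60 min, 25 °C / Repeats: one replicate per compound / Also added: human ARF1(Δ1-17)-GTP substrate / Measured by: Tracer-displacement fluorescence polarization with EDTA stop, 620/688 nm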
SMARCA2 act conf: SMARCA2 (BRM) function activators, confirmation, cell-based, luminescence, triplicate; activation, % at 9.1 µM; MG213 cells, MMTV-luciferase with dexamethasone, overnight; MG213 cells expressing E1A, Rb sequestered; DMSO wells 0%, reference activator 100%; shares compounds with SMARCA2 activ; hit rate 30% among 3,500;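 active = activation above its plate's cutoff, the mean activation of tested wells plus 3 SD, cut at about 7.9% in these data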
GAL4-VP16 Luc: GAL4-VP16 luciferase reporter activation, counter-screen for SMARCA2 (BRM) activator project, cell-based, pG5luc, luminescence, high throughput; shares compounds with SMARCA2 activ; HEK293 GAL4-VP16 pG5luc reporter; scaled: DMSO wells 0%, SAHA wells 100%; activation, % at 9.1 µM; hit rate 41% among 3,500; AID 686939, 2013;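 active = activation above the solvent-only control well mean plus 3 SD, averaged across control plates, cut at about 5.2% in these data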
* = called active by the depositor. An excerpt weighted towards active compounds, which were near 2.6% of everything screened.

How did CCN1CCc2nc(NC(=O)c3ccc4c(c3)OCCO4)sc2C1 do in these assays?
SMARCA2 activ: 8.7*; ASAP1 GAP inh: -15; esBAF inh: 41*; ARFGAP1 inh: 3; SMARCA2 act conf: 7; GAL4-VP16 Luc: 11*

How did Cc1ccc(C(=O)/C=C2\NCCNC2=O)cc1 do in these assays?
SMARCA2 activ: 12*; ASAP1 GAP inh: 13; ARFGAP1 inh: -3; SMARCA2 act conf: 12*; GAL4-VP16 Luc: 15*

How did C[C@@H]1CN([C@@H](C)CO)C(=O)Cc2cc(NC(=O)Cn3cnnn3)ccc2O[C@H]1CN(C)S(=O)(=O)c1cccs1 do in these assays?
esBAF inh: -5

Results for CCOC(=O)c1nn(-c2ccc(Cl)cc2)c2nnc(Cc3ccccc3)c(=O)n12 ?
SMARCA2 activ: 12*; ASAP1 GAP inh: 13; ARFGAP1 inh: -10; SMARCA2 act conf: -2; GAL4-VP16 Luc: 0

How did Cc1c(/C=C/C(=O)c2ccc(O)cc2)cnn1C do in these assays?
SMARCA2 activ: 8.0*; ASAP1 GAP inh: 9; ARFGAP1 inh: -5; SMARCA2 act conf: 14*; GAL4-VP16 Luc: 6.9*

How did CNCCc1ccccn1 do in these assays?
SMARCA2 activ: -4; ASAP1 GAP inh: -1; esBAF inh: 3; ARFGAP1 inh: 10

Results for CC1CCN(c2nc3ccc(C(=O)NCCCN4CCCCC4)cc3s2)CC1 ?
SMARCA2 activ: 12*; ASAP1 GAP inh: 0; esBAF inh: 62*; ARFGAP1 inh: -1; SMARCA2 act conf: 4; GAL4-VP16 Luc: 17*

Results for CCCCCn1nnnc1C1(C)CCSCC(=O)N1Cc1ccco1 (stereo not drawn) ?
SMARCA2 activ: 8.4*; SMARCA2 act conf: -1; GAL4-VP16 Luc: -1

What do the screens show for `CN(C)C(=O)CCc1ccc2c3c([nH]c2c1)[C@]1(CCC2CCCC2)[C@@H](C(=O)N2CCOCC2)C[C@H](CC(=O)NCCc2ccccn2)C(=O)N1CC3`?
SMARCA2 activ: 8.0*; ASAP1 GAP inh: -6; esBAF inh: 5; ARFGAP1 inh: 0; SMARCA2 act conf: -5; GAL4-VP16 Luc: 1

What do the screens show for `CC(=O)c1ccc(OCCCC(=O)OCc2nnc(-c3ccc(Cl)cc3)o2)cc1`?
SMARCA2 activ: 8.3*; ASAP1 GAP inh: 0; ARFGAP1 inh: 7; SMARCA2 act conf: 8.4*; GAL4-VP16 Luc: 0

Results for COc1ccccc1OCCn1nnc2ccccc21 ?
SMARCA2 activ: 11*; ASAP1 GAP inh: -2; esBAF inh: 37; ARFGAP1 inh: 4; SMARCA2 act conf: 7; GAL4-VP16 Luc: 5

How did COc1ccccc1CNC(=O)C[C@H]1CC[C@@H]2[C@@H](COc3ccc(NC(=O)Nc4ccc(F)c(F)c4)cc3C(=O)N2C)O1 do in these assays?
esBAF inh: -5

What do the screens show for `CCN=c1sc(C(=O)OC)cc(=O)n1CC`?
SMARCA2 activ: 11*; ASAP1 GAP inh: -3; esBAF inh: -11; ARFGAP1 inh: 1; SMARCA2 act conf: 8.6*; GAL4-VP16 Luc: 1

Results for Fc1ccccc1-c1nc(-c2ccncc2)no1 ?
SMARCA2 activ: 6; ASAP1 GAP inh: 5; esBAF inh: inconclusive; ARFGAP1 inh: 12

Results for COC(=O)c1ccc(C(=O)OC)c(NC(=S)N2CCN(c3cccc(Cl)c3)CC2)c1 ?
SMARCA2 activ: 11*; ASAP1 GAP inh: -2; esBAF inh: -4; ARFGAP1 inh: 7; SMARCA2 act conf: -6; GAL4-VP16 Luc: -1

What do the screens show for `C=CCS/C(N)=N\N=C\c1c(O)ccc2ccccc12`?
SMARCA2 activ: 12*; ASAP1 GAP inh: -14; esBAF inh: inconclusive; ARFGAP1 inh: 8; SMARCA2 act conf: 12*; GAL4-VP16 Luc: 8.7*

How did CO[C@@H]1CN(C)C(=O)c2ccc(NC(C)=O)cc2OC[C@@H](C)N(C(=O)c2ccccc2F)C[C@@H]1C do in these assays?
esBAF inh: -1

Results for O=C(Cc1noc2ccccc12)Nc1ccc2ccccc2c1 ?
SMARCA2 activ: 7; ASAP1 GAP inh: -7; esBAF inh: 32; ARFGAP1 inh: -11

How did N#Cc1nc(COc2ccc(Cl)cc2)oc1N1CCCCCC1 do in these assays?
SMARCA2 activ: 2; ASAP1 GAP inh: -2; esBAF inh: 6; ARFGAP1 inh: -8

How did CCOc1ccc(/C=N/NS(=O)(=O)c2ccc(C)cc2)cc1OC do in these assays?
SMARCA2 activ: -2; ASAP1 GAP inh: -7; esBAF inh: -2; ARFGAP1 inh: -11

How did Cn1cccc1/C=N/N1CCN(Cc2ccccc2)CC1 do in these assays?
SMARCA2 activ: 16*; ASAP1 GAP inh: 5; esBAF inh: 4; ARFGAP1 inh: -1; SMARCA2 act conf: 1; GAL4-VP16 Luc: 1

What do the screens show for `CC(=O)NS(=O)(=O)c1ccc(NC(=O)/C=C/c2cn(-c3ccccc3)nc2-c2ccccc2)cc1`?
SMARCA2 activ: -1; ASAP1 GAP inh: -8; ARFGAP1 inh: 16

Results for CO[C@@H]1CN(C)C(=O)c2ccc(NC(=O)Nc3cccc(Cl)c3)cc2OC[C@H](C)NC[C@H]1C ?
esBAF inh: 1

What do the screens show for `O=C(Nc1ccc(OC(F)F)c(Cl)c1)c1ccccn1`?
SMARCA2 activ: 12*; ASAP1 GAP inh: 9; ARFGAP1 inh: 11; SMARCA2 act conf: 11*; GAL4-VP16 Luc: 19*

What do the screens show for `c1ccc(-c2ccc(-c3ccncn3)cc2)cc1`?
SMARCA2 activ: 9.1*; ASAP1 GAP inh: -6; ARFGAP1 inh: 0; SMARCA2 act conf: 5; GAL4-VP16 Luc: 7.6*

How did C[C@H]1CN([C@@H](C)CO)C(=O)c2cc(NC(=O)Nc3ccc4c(c3)OCO4)ccc2O[C@H]1CN(C)CC1CCCCC1 do in these assays?
esBAF inh: 0

What do the screens show for `CN(C)c1ccc(/C=C2\CCCc3c2nc2ccccc2c3C(=O)O)cc1`?
SMARCA2 activ: 9.6*; ASAP1 GAP inh: -18; esBAF inh: 59*; ARFGAP1 inh: 9; SMARCA2 act conf: 4; GAL4-VP16 Luc: 5.5*

What do the screens show for `Cc1ccc(S(=O)(=O)NCC[C@@H]2CC[C@@H](NC(=O)c3ccccn3)[C@H](CO)O2)cc1`?
esBAF inh: 0

Results for C[C@H](NC(=O)C[C@@H]1CC[C@H]2[C@@H](COC[C@@H](O)CN2C(=O)Nc2cc(Cl)cc(Cl)c2)O1)c1ccccc1 ?
esBAF inh: -2

Results for Cc1ccc(S(=O)(=O)Nc2ccc3c(c2)C(=O)N([C@@H](C)CO)C[C@@H](C)[C@@H](CN(C)Cc2ccc(Cl)c(Cl)c2)OCCCC[C@@H](C)O3)cc1 ?
esBAF inh: -2

Source: PubChem BioAssay (several laboratories)
